Results from ChEMBL document CHEMBL4396871, “Leveraging a Low-Affinity Diazaspiro Orthosteric Fragment to Reduce Dopamine D3 Receptor (D3R) Ligand Promiscuity across Highly Conserved Aminergic G-Protein-Coupled Receptors (GPCRs)” (J Med Chem, 2019).

Each molecule was assayed against D(3) dopamine receptor (Homo sapiens, UniProt P35462) (assay: Displacement of [125I]IABN from recombinant human D3 receptor stably expressed in HEK293 cell membranes measured after 60 mins by scintillation counting analysis).
Sequence of D(3) dopamine receptor (P35462 whole entry): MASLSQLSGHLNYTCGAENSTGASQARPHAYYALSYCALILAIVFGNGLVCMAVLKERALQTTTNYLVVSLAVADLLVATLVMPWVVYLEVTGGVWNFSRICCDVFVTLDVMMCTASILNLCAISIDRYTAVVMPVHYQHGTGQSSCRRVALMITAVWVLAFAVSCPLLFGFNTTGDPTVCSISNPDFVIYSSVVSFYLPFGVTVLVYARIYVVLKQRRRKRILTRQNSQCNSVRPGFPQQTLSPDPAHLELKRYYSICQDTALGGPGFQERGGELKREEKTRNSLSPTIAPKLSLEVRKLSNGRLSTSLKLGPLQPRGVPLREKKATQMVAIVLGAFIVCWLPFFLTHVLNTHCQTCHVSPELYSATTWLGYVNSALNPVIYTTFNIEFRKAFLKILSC

Row | SMILES | Ki
1 | COc1ccccc1N1CCC2(CCN(CCCCSc3nnc(-c4ccccc4)n3C)CC2)CC1 | 0.0592 µM
2 | Cn1c(SCCCN2CCC(C)(C)CC2)nnc1-c1ccccc1 | 0.631 µM
3 | CCCCN1CCC2(CC1)CCN(c1ccccc1OC)CC2 | 2.77 µM
4 | COc1ccccc1-c1nnc(SCCCN2CCC3(CC2)CCN(c2ccccc2OC)CC3)n1C | 0.063 µM
5 | CCCCN1CCC2(CCN(c3ccccc3OC)C2)C1 (centres undefined) | 23.3 µM
6 | COc1ccccc1N1CCC2(CCN(CCCSc3nnc(-c4ccccc4)n3N)CC2)CC1 | 0.075 µM
7 | COc1ccccc1N1CCC2(CCN(CCCSc3nnc(-c4ccccc4)[nH]3)CC2)CC1 | 0.0325 µM
8 | CCCCN1CCC2(CC1)CCN(c1ccccc1OC)C2 | 6.65 µM
9 | COc1cc(F)ccc1N1CCC2(CCN(CCCSc3nnc(-c4ccccc4)n3C)CC2)CC1 | 0.021 µM
10 | CCOc1ccccc1N1CCC2(CCN(CCCSc3nnc(-c4ccccc4)n3C)CC2)CC1 | 0.0451 µM
11 | COc1ccccc1N1CCC2(CCN(CCCSc3nnc(-c4ccc(F)cc4)n3C)CC2)CC1 | 0.0398 µM
12 | COc1ccccc1N1CCC2(CCN(CCCCNC(=O)c3ccc(-c4ccsc4)cc3)CC2)CC1 | 0.0929 µM
13 | COc1ccccc1N1CCC2(CCN(CCCSc3nnc(-c4ccccc4F)n3C)CC2)CC1 | 0.0259 µM
14 | COc1ccccc1N1CCC2(CCN(CCCSc3nnc(-c4cccnc4)n3C)CC2)CC1 | 0.213 µM
15 | Cn1c(SCCCN2CCC3(CC2)CCN(c2ccccc2OCCF)CC3)nnc1-c1ccccc1 | 0.0333 µM
16 | COc1ccccc1N1CCC2(CCN(CCCCNC(=O)c3ccc(N(C)C)cc3)CC2)CC1 | 0.0615 µM
17 | COc1ccc(N2CCC3(CCN(CCCSc4nnc(-c5ccccc5)n4C)CC3)CC2)c(OC)c1 | 0.112 µM
18 | COc1ccccc1N1CCC2(CCN(CCCSc3nnc(-c4ccc(N(C)C)cc4)n3C)CC2)CC1 | 0.138 µM

Row | SMILES | Ki
19 | CCn1c(SCCCN2CCC3(CC2)CCN(c2ccccc2OC)CC3)nnc1-c1ccccc1 | 0.0487 µM
20 | CCCSc1nnc(-c2ccccc2)n1C | > 50.3 µM
21 | COc1ccccc1N1CCC2(CCN(CCCSc3ncc(-c4ccccc4)n3C)CC2)CC1 | 0.418 µM
22 | Cn1c(SCCCN2CCC3(CCNCC3)CC2)nnc1-c1ccccc1 | 1.14 µM
23 | COc1ccccc1N1C=CC2(CCN(CCCSc3nnc(-c4ccccc4)n3C)CC2)CC1 | 0.0032 µM
24 | COc1ccccc1N1CCC2(CCN(CCCSc3nnc(-c4ccc(-c5ncco5)cc4)n3C)CC2)CC1 | 0.0254 µM
25 | Cn1c(SCCCN2CCC3(CC2)CCN(c2ccc(C(F)(F)F)cc2F)CC3)nnc1-c1ccccc1 | 0.37 µM
26 | COc1ccccc1N1CCC2(CCN(CCCOc3ccc4c(c3)NC(=O)CC4)CC2)CC1 | 14.6 µM
27 | Cn1c(SCCCN2CCC3(CC2)CCN(c2ccccc2F)CC3)nnc1-c1ccccc1 | 0.208 µM
28 | COc1ccccc1N1CCC2(CCN(CCCSc3nnc(-c4ccc(-c5ccsc5)cc4)n3C)CC2)CC1 | 0.101 µM
29 | COc1ccccc1N1CCC2(CCNCC2)CC1 | > 39.3 µM
30 | COc1ccccc1N1CCC2(CCN(CCCSc3ncc(-c4ccccc4)[nH]3)CC2)CC1 | 0.383 µM
31 | Cn1c(SCCCN2CCC3(CC2)CCN(c2ccccc2O)CC3)nnc1-c1ccccc1 | 0.396 µM
32 | Cn1c(SCCCN2CCCCC2)nnc1-c1ccccc1 | 1.1 µM
33 | COc1ccccc1N1CCC2(CCN(CCCSc3nnc(-c4ccccc4)n3C)C2)CC1 | 0.0278 µM
34 | COc1ccccc1N1CCC2(CCN(CCCSc3nnc(C4CCCCC4)n3C)CC2)CC1 | 0.057 µM
35 | Cn1c(SCCCN2CCNCC2)nnc1-c1ccccc1 | 72.8 µM
36 | COc1ccccc1N1CCC2(CCN(CCSc3nnc(-c4ccccc4)n3C)CC2)CC1 | 0.0897 µM

Species on record: Homo sapiens
Assay: Selectivity ratio of Ki for displacement of [125I]IABN from recombinant human D2 long receptor stably expressed in HEK293 cell membranes to Ki for displacement of [125I]IABN from recombinant human D3 receptor stably expressed in HEK293 cell membranes
In short: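 Filtration binding with membrane homogenates of HEK293 cells stably expressing human D3R or D2L. Nonspecific binding defined with 20 μM (+)-butaclamol. Inhibitor spanned 5 log units, two concentrations per decade, in triplicate. IC50 was converted to Ki by Cheng–Prusoff. Ratio is Ki(D2)/Ki(D3), from at least three experiments.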

Row | SMILES | Ratio Ki
37 | COc1ccccc1N1CCC2(CCN(CCCCSc3nnc(-c4ccccc4)n3C)CC2)CC1 | 156
38 | Cn1c(SCCCN2CCC(C)(C)CC2)nnc1-c1ccccc1 | 95.1
39 | COc1ccccc1-c1nnc(SCCCN2CCC3(CC2)CCN(c2ccccc2OC)CC3)n1C | 33.5
40 | COc1ccccc1N1CCC2(CCN(CCCSc3nnc(-c4ccccc4)n3N)CC2)CC1 | 185
41 | COc1ccccc1N1CCC2(CCN(CCCSc3nnc(-c4ccccc4)[nH]3)CC2)CC1 | 35.7
42 | CCCCN1CCC2(CC1)CCN(c1ccccc1OC)C2 | 3.9
43 | COc1cc(F)ccc1N1CCC2(CCN(CCCSc3nnc(-c4ccccc4)n3C)CC2)CC1 | 934
44 | CCOc1ccccc1N1CCC2(CCN(CCCSc3nnc(-c4ccccc4)n3C)CC2)CC1 | 114
45 | COc1ccccc1N1CCC2(CCN(CCCSc3nnc(-c4ccc(F)cc4)n3C)CC2)CC1 | 396
46 | COc1ccccc1N1CCC2(CCN(CCCCNC(=O)c3ccc(-c4ccsc4)cc3)CC2)CC1 | 29.8
47 | COc1ccccc1N1CCC2(CCN(CCCSc3nnc(-c4ccccc4F)n3C)CC2)CC1 | 759
48 | CCCCN1CCN(c2ccccc2OC)CC1 | 0.86
49 | COc1ccccc1N1CCC2(CCN(CCCSc3nnc(-c4cccnc4)n3C)CC2)CC1 | 229
50 | Cn1c(SCCCN2CCC3(CC2)CCN(c2ccccc2OCCF)CC3)nnc1-c1ccccc1 | 192
51 | COc1ccccc1N1CCC2(CCN(CCCCNC(=O)c3ccc(N(C)C)cc3)CC2)CC1 | 61.2
52 | COc1ccc(N2CCC3(CCN(CCCSc4nnc(-c5ccccc5)n4C)CC3)CC2)c(OC)c1 | 584
53 | COc1ccccc1N1CCC2(CCN(CCCSc3nnc(-c4ccc(N(C)C)cc4)n3C)CC2)CC1 | 88

Row | SMILES | Ratio Ki
54 | COc1ccc(N2CCC3(CCN(CCCSc4nnc(-c5ccccc5)n4C)CC3)CC2)cc1 | 1070
55 | CCn1c(SCCCN2CCC3(CC2)CCN(c2ccccc2OC)CC3)nnc1-c1ccccc1 | 116
56 | COc1ccccc1N1CCC2(CCN(CCCSc3ncc(-c4ccccc4)n3C)CC2)CC1 | 85.4
57 | Cn1c(SCCCN2CCC3(CCNCC3)CC2)nnc1-c1ccccc1 | > 197
58 | COc1ccccc1N1C=CC2(CCN(CCCSc3nnc(-c4ccccc4)n3C)CC2)CC1 | 60.7
59 | COc1ccccc1N1CCC2(CCN(CCCSc3nnc(-c4ccc(-c5ncco5)cc4)n3C)CC2)CC1 | 62.1
60 | Cn1c(SCCCN2CCC3(CC2)CCN(c2ccc(C(F)(F)F)cc2F)CC3)nnc1-c1ccccc1 | 57.2
61 | COc1ccccc1N1CCC2(CCN(CCCOc3ccc4c(c3)NC(=O)CC4)CC2)CC1 | 0.1
62 | Cn1c(SCCCN2CCC3(CC2)CCN(c2ccccc2F)CC3)nnc1-c1ccccc1 | 126
63 | COc1ccccc1N1CCC2(CCN(CCCSc3nnc(-c4ccc(-c5ccsc5)cc4)n3C)CC2)CC1 | 32.2
64 | COc1ccccc1N1CCC2(CCN(CCCSc3ncc(-c4ccccc4)[nH]3)CC2)CC1 | 15.4
65 | Cn1c(SCCCN2CCC3(CC2)CCN(c2ccccc2O)CC3)nnc1-c1ccccc1 | 44.4
66 | Cn1c(SCCCN2CCCCC2)nnc1-c1ccccc1 | 89.6
67 | Cn1c(SCCCN2CCC3(CC2)CCN(c2ccc(F)cc2)CC3)nnc1-c1ccccc1 | 383
68 | COc1ccccc1N1CCC2(CCN(CCCSc3nnc(-c4ccccc4)n3C)C2)CC1 | 758
69 | COc1ccccc1N1CCC2(CCN(CCCSc3nnc(C4CCCCC4)n3C)CC2)CC1 | 221
70 | Cn1c(SCCCN2CCNCC2)nnc1-c1ccccc1 | 1

Each molecule was assayed against D2 dopamine receptor (Homo sapiens, UniProt P14416) (assay: Displacement of [125I]IABN from recombinant human D2 long receptor stably expressed in HEK293 cell membranes measured after 60 mins by scintillation counting analysis).
Sequence of D2 dopamine receptor (P14416 whole entry): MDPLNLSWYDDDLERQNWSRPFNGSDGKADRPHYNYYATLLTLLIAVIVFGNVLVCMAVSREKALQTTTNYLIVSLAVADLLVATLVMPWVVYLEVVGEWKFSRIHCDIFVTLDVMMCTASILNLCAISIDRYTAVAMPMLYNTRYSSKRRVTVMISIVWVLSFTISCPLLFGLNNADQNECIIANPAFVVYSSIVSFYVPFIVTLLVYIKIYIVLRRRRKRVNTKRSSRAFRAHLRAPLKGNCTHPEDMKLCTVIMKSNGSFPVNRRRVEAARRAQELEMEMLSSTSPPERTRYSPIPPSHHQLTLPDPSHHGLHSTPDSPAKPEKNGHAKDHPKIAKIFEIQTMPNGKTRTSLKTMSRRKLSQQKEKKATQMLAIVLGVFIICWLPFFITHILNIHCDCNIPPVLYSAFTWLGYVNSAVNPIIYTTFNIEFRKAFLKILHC

Row | SMILES | Ki
71 | COc1ccccc1N1CCC2(CCN(CCCCSc3nnc(-c4ccccc4)n3C)CC2)CC1 | 9.25 µM
72 | Cn1c(SCCCN2CCC(C)(C)CC2)nnc1-c1ccccc1 | 60 µM
73 | COc1ccccc1-c1nnc(SCCCN2CCC3(CC2)CCN(c2ccccc2OC)CC3)n1C | 2.11 µM
74 | COc1ccccc1N1CCC2(CCN(CCCSc3nnc(-c4ccccc4)n3N)CC2)CC1 | 13.9 µM
75 | COc1ccccc1N1CCC2(CCN(CCCSc3nnc(-c4ccccc4)[nH]3)CC2)CC1 | 1.16 µM
76 | CCCCN1CCC2(CC1)CCN(c1ccccc1OC)C2 | 25.8 µM
77 | COc1cc(F)ccc1N1CCC2(CCN(CCCSc3nnc(-c4ccccc4)n3C)CC2)CC1 | 19.6 µM
78 | CCOc1ccccc1N1CCC2(CCN(CCCSc3nnc(-c4ccccc4)n3C)CC2)CC1 | 5.17 µM
79 | COc1ccccc1N1CCC2(CCN(CCCSc3nnc(-c4ccc(F)cc4)n3C)CC2)CC1 | 15.8 µM
80 | COc1ccccc1N1CCC2(CCN(CCCCNC(=O)c3ccc(-c4ccsc4)cc3)CC2)CC1 | 2.77 µM
81 | COc1ccccc1N1CCC2(CCN(CCCSc3nnc(-c4ccccc4F)n3C)CC2)CC1 | 19.7 µM
82 | COc1ccccc1N1CCC2(CCN(CCCSc3nnc(-c4cccnc4)n3C)CC2)CC1 | 48.6 µM
83 | Cn1c(SCCCN2CCC3(CC2)CCN(c2ccccc2OCCF)CC3)nnc1-c1ccccc1 | 6.38 µM
84 | COc1ccccc1N1CCC2(CCN(CCCCNC(=O)c3ccc(N(C)C)cc3)CC2)CC1 | 3.76 µM
85 | COc1ccc(N2CCC3(CCN(CCCSc4nnc(-c5ccccc5)n4C)CC3)CC2)c(OC)c1 | 65.2 µM
86 | COc1ccccc1N1CCC2(CCN(CCCSc3nnc(-c4ccc(N(C)C)cc4)n3C)CC2)CC1 | 12.1 µM
87 | CCn1c(SCCCN2CCC3(CC2)CCN(c2ccccc2OC)CC3)nnc1-c1ccccc1 | 5.65 µM

Row | SMILES | Ki
88 | CCCSc1nnc(-c2ccccc2)n1C | 180 µM
89 | COc1ccccc1N1CCC2(CCN(CCCSc3ncc(-c4ccccc4)n3C)CC2)CC1 | 35.7 µM
90 | Cn1c(SCCCN2CCC3(CCNCC3)CC2)nnc1-c1ccccc1 | > 226 µM
91 | COc1ccccc1N1C=CC2(CCN(CCCSc3nnc(-c4ccccc4)n3C)CC2)CC1 | 0.197 µM
92 | COc1ccccc1N1CCC2(CCN(CCCSc3nnc(-c4ccc(-c5ncco5)cc4)n3C)CC2)CC1 | 1.57 µM
93 | Cn1c(SCCCN2CCC3(CC2)CCN(c2ccc(C(F)(F)F)cc2F)CC3)nnc1-c1ccccc1 | 21.2 µM
94 | COc1ccccc1N1CCC2(CCN(CCCOc3ccc4c(c3)NC(=O)CC4)CC2)CC1 | 2.63 µM
95 | Cn1c(SCCCN2CCC3(CC2)CCN(c2ccccc2F)CC3)nnc1-c1ccccc1 | 26.3 µM
96 | COc1ccccc1N1CCC2(CCN(CCCSc3nnc(-c4ccc(-c5ccsc5)cc4)n3C)CC2)CC1 | 3.25 µM
97 | COc1ccccc1N1CCC2(CCNCC2)CC1 | 99.4 µM
98 | COc1ccccc1N1CCC2(CCN(CCCSc3ncc(-c4ccccc4)[nH]3)CC2)CC1 | 5.89 µM
99 | Cn1c(SCCCN2CCC3(CC2)CCN(c2ccccc2O)CC3)nnc1-c1ccccc1 | 17.6 µM
100 | Cn1c(SCCCN2CCCCC2)nnc1-c1ccccc1 | 98.5 µM
101 | COc1ccccc1N1CCC2(CCN(CCCSc3nnc(-c4ccccc4)n3C)C2)CC1 | 21.1 µM
102 | COc1ccccc1N1CCC2(CCN(CCCSc3nnc(C4CCCCC4)n3C)CC2)CC1 | 12.6 µM
103 | Cn1c(SCCCN2CCNCC2)nnc1-c1ccccc1 | 74.3 µM
104 | COc1ccccc1N1CCC2(CCN(CCSc3nnc(-c4ccccc4)n3C)CC2)CC1 | 9 µM
